Tests used:
Brain [1] = assay: Biodistribution in brain of Fischer 344 rat bearing rat 9L cells at 20 uCi, iv after 15 mins; assay type: ADME, organism-based; conditions: in vivo, 0.25 h
Method in brief: (§1)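 Male Fischer 344 rats (200–250 g) carrying intracranial 9L gliosarcoma (5×10^4 cells implanted stereotactically, 10–12 days growth), under ketamine:xylazine anaesthesia. About 20 μCi tracer in 0.5 mL sterile saline given via tail-vein catheter. Groups of 4–5 were killed by intracardiac KCl at 15 (NMeFAMP only), 30, 60 or 120 min. Tissues were weighed and gamma-counted, decay-corrected, and reported as %ID/g, mean ± SD.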

Brain [2] = assay: Biodistribution in brain of Fischer 344 rat bearing rat 9L cells at 20 uCi, iv after 30 mins; assay type: ADME, organism-based; conditions: in vivo, 0.5 h; method in brief: as §1
[3] = Biodistribution in tumor of Fischer 344 rat bearing rat 9L cells at 20 uCi, iv after 30 mins; assay type: ADME, organism-based, Neoplasm; conditions: in vivo, 0.5 h; method in brief: as §1
[4] = Ratio of drug level from tumor to brain of Fischer 344 rat bearing rat 9L cells at 20 uCi, iv after 120 mins; assay type: ADME, organism-based; conditions: in vivo, 2 h
Blood [5] = assay: Biodistribution in blood of Fischer 344 rat bearing rat 9L cells at 20 uCi, iv after 30 mins; assay type: ADME, organism-based; conditions: in vivo, 0.5 h; method in brief: as §1
Blood [6] = assay: Biodistribution in blood of Fischer 344 rat bearing rat 9L cells at 20 uCi, iv after 60 mins; assay type: ADME, organism-based; conditions: in vivo, 1 h; method in brief: as §1
Blood [7] = assay: Biodistribution in blood of Fischer 344 rat bearing rat 9L cells at 20 uCi, iv after 120 mins; assay type: ADME, organism-based; conditions: in vivo, 2 h; method in brief: as §1
Heart [8] = assay: Biodistribution in heart of Fischer 344 rat bearing rat 9L cells at 20 uCi, iv after 30 mins; assay type: ADME, organism-based; conditions: in vivo, 0.5 h; method in brief: as §1
Heart [9] = assay: Biodistribution in heart of Fischer 344 rat bearing rat 9L cells at 20 uCi, iv after 60 mins; assay type: ADME, organism-based; conditions: in vivo, 1 h; method in brief: as §1
Heart [10] = assay: Biodistribution in heart of Fischer 344 rat bearing rat 9L cells at 20 uCi, iv after 120 mins; assay type: ADME, organism-based; conditions: in vivo, 2 h; method in brief: as §1
Lung [11] = assay: Biodistribution in lung of Fischer 344 rat bearing rat 9L cells at 20 uCi, iv after 30 mins; assay type: ADME, organism-based; conditions: in vivo, 0.5 h; method in brief: as §1
Lung [12] = assay: Biodistribution in lung of Fischer 344 rat bearing rat 9L cells at 20 uCi, iv after 60 mins; assay type: ADME, organism-based; conditions: in vivo, 1 h; method in brief: as §1
Lung [13] = assay: Biodistribution in lung of Fischer 344 rat bearing rat 9L cells at 20 uCi, iv after 120 mins; assay type: ADME, organism-based; conditions: in vivo, 2 h; method in brief: as §1
Liver [14] = assay: Biodistribution in liver of Fischer 344 rat bearing rat 9L cells at 20 uCi, iv after 30 mins; assay type: ADME, organism-based; conditions: in vivo, 0.5 h; method in brief: as §1
Liver [15] = assay: Biodistribution in liver of Fischer 344 rat bearing rat 9L cells at 20 uCi, iv after 60 mins; assay type: ADME, organism-based; conditions: in vivo, 1 h; method in brief: as §1
Liver [16] = assay: Biodistribution in liver of Fischer 344 rat bearing rat 9L cells at 20 uCi, iv after 120 mins; assay type: ADME, organism-based; conditions: in vivo, 2 h; method in brief: as §1
Pancreas [17] = assay: Biodistribution in pancreas of Fischer 344 rat bearing rat 9L cells at 20 uCi, iv after 30 mins; assay type: ADME, organism-based; conditions: in vivo, 0.5 h; method in brief: as §1
Pancreas [18] = assay: Biodistribution in pancreas of Fischer 344 rat bearing rat 9L cells at 20 uCi, iv after 60 mins; assay type: ADME, organism-based; conditions: in vivo, 1 h; method in brief: as §1
Pancreas [19] = assay: Biodistribution in pancreas of Fischer 344 rat bearing rat 9L cells at 20 uCi, iv after 120 mins; assay type: ADME, organism-based; conditions: in vivo, 2 h; method in brief: as §1
Spleen [20] = assay: Biodistribution in spleen of Fischer 344 rat bearing rat 9L cells at 20 uCi, iv after 30 mins; assay type: ADME, organism-based; conditions: in vivo, 0.5 h; method in brief: as §1
Spleen [21] = assay: Biodistribution in spleen of Fischer 344 rat bearing rat 9L cells at 20 uCi, iv after 60 mins; assay type: ADME, organism-based; conditions: in vivo, 1 h; method in brief: as §1
Spleen [22] = assay: Biodistribution in spleen of Fischer 344 rat bearing rat 9L cells at 20 uCi, iv after 120 mins; assay type: ADME, organism-based; conditions: in vivo, 2 h; method in brief: as §1
Kidney [23] = assay: Biodistribution in kidney of Fischer 344 rat bearing rat 9L cells at 20 uCi, iv after 30 mins; assay type: ADME, organism-based; conditions: in vivo, 0.5 h; method in brief: as §1
Kidney [24] = assay: Biodistribution in kidney of Fischer 344 rat bearing rat 9L cells at 20 uCi, iv after 60 mins; assay type: ADME, organism-based; conditions: in vivo, 1 h; method in brief: as §1
Kidney [25] = assay: Biodistribution in kidney of Fischer 344 rat bearing rat 9L cells at 20 uCi, iv after 120 mins; assay type: ADME, organism-based; conditions: in vivo, 2 h; method in brief: as §1
Muscle tissue [26] = assay: Biodistribution in muscle of Fischer 344 rat bearing rat 9L cells at 20 uCi, iv after 30 mins; assay type: ADME, organism-based; conditions: in vivo, 0.5 h; method in brief: as §1
Muscle tissue [27] = assay: Biodistribution in muscle of Fischer 344 rat bearing rat 9L cells at 20 uCi, iv after 60 mins; assay type: ADME, organism-based; conditions: in vivo, 1 h; method in brief: as §1
Muscle tissue [28] = assay: Biodistribution in muscle of Fischer 344 rat bearing rat 9L cells at 20 uCi, iv after 120 mins; assay type: ADME, organism-based; conditions: in vivo, 2 h; method in brief: as §1
Bone [29] = assay: Biodistribution in bone of Fischer 344 rat bearing rat 9L cells at 20 uCi, iv after 30 mins; assay type: ADME, organism-based, Bone element; conditions: in vivo, 0.5 h; method in brief: as §1
Bone [30] = assay: Biodistribution in bone of Fischer 344 rat bearing rat 9L cells at 20 uCi, iv after 60 mins; assay type: ADME, organism-based, Bone element; conditions: in vivo, 1 h; method in brief: as §1
Bone [31] = assay: Biodistribution in bone of Fischer 344 rat bearing rat 9L cells at 20 uCi, iv after 120 mins; assay type: ADME, organism-based, Bone element; conditions: in vivo, 2 h; method in brief: as §1
[32] = Biodistribution in testis of Fischer 344 rat bearing rat 9L cells at 20 uCi, iv after 30 mins; assay type: ADME, organism-based; conditions: in vivo, 0.5 h; method in brief: as §1
[33] = Biodistribution in testis of Fischer 344 rat bearing rat 9L cells at 20 uCi, iv after 60 mins; assay type: ADME, organism-based; conditions: in vivo, 1 h; method in brief: as §1
[34] = Biodistribution in testis of Fischer 344 rat bearing rat 9L cells at 20 uCi, iv after 120 mins; assay type: ADME, organism-based; conditions: in vivo, 2 h; method in brief: as §1
Blood [35] = assay: Biodistribution in blood of Fischer 344 rat bearing rat 9L cells at 20 uCi, iv after 15 mins; assay type: ADME, organism-based; conditions: in vivo, 0.25 h; method in brief: as §1
Heart [36] = assay: Biodistribution in heart of Fischer 344 rat bearing rat 9L cells at 20 uCi, iv after 15 mins; assay type: ADME, organism-based; conditions: in vivo, 0.25 h; method in brief: as §1
Lung [37] = assay: Biodistribution in lung of Fischer 344 rat bearing rat 9L cells at 20 uCi, iv after 15 mins; assay type: ADME, organism-based; conditions: in vivo, 0.25 h; method in brief: as §1
Liver [38] = assay: Biodistribution in liver of Fischer 344 rat bearing rat 9L cells at 20 uCi, iv after 15 mins; assay type: ADME, organism-based; conditions: in vivo, 0.25 h; method in brief: as §1
Pancreas [39] = assay: Biodistribution in pancreas of Fischer 344 rat bearing rat 9L cells at 20 uCi, iv after 15 mins; assay type: ADME, organism-based; conditions: in vivo, 0.25 h; method in brief: as §1
Spleen [40] = assay: Biodistribution in spleen of Fischer 344 rat bearing rat 9L cells at 20 uCi, iv after 15 mins; assay type: ADME, organism-based; conditions: in vivo, 0.25 h; method in brief: as §1
Kidney [41] = assay: Biodistribution in kidney of Fischer 344 rat bearing rat 9L cells at 20 uCi, iv after 15 mins; assay type: ADME, organism-based; conditions: in vivo, 0.25 h; method in brief: as §1
Muscle tissue [42] = assay: Biodistribution in muscle of Fischer 344 rat bearing rat 9L cells at 20 uCi, iv after 15 mins; assay type: ADME, organism-based; conditions: in vivo, 0.25 h; method in brief: as §1
Bone [43] = assay: Biodistribution in bone of Fischer 344 rat bearing rat 9L cells at 20 uCi, iv after 15 mins; assay type: ADME, organism-based, Bone element; conditions: in vivo, 0.25 h; method in brief: as §1
[44] = Biodistribution in testis of Fischer 344 rat bearing rat 9L cells at 20 uCi, iv after 15 mins; assay type: ADME, organism-based; conditions: in vivo, 0.25 h; method in brief: as §1
[45] = rat, in vivo, iv, 1 h
[46] = rat, in vivo, iv, 1 h; remark: listed apart in the source
Brain [47] = assay: Biodistribution in brain of Fischer 344 rat bearing rat 9L cells at 20 uCi, iv after 15 mins; conditions: in vivo
Brain [48] = assay: Biodistribution in brain of Fischer 344 rat bearing rat 9L cells at 20 uCi, iv after 30 mins; conditions: in vivo, 0.5 h
[49] = Ratio of drug level from tumor to brain of Fischer 344 rat bearing rat 9L cells at 20 uCi, iv after 60 mins; conditions: in vivo, 1 h

SMILES: CN[C@@](C)(C[18F])C(=O)O.Cl
- Drug uptake (Brain [1]): 0.06 % ID/g
- Drug uptake (Brain [2]): 0.04 % ID/g
- Ratio [3]: 53.2
- Ratio [4]: 115.4
- Drug uptake (Blood [5]): 0.32 % ID/g
- Drug uptake (Blood [6]): 0.24 % ID/g
- Drug uptake (Blood [7]): 0.14 % ID/g
- Drug uptake (Heart [8]): 0.23 % ID/g
- Drug uptake (Heart [9]): 0.24 % ID/g
- Drug uptake (Heart [10]): 0.22 % ID/g
- Drug uptake (Lung [11]): 0.36 % ID/g
- Drug uptake (Lung [12]): 0.38 % ID/g
- Drug uptake (Lung [13]): 0.25 % ID/g
- Drug uptake (Liver [14]): 0.61 % ID/g
- Drug uptake (Liver [15]): 0.52 % ID/g
- Drug uptake (Liver [16]): 0.4 % ID/g
- Drug uptake (Pancreas [17]): 2.72 % ID/g
- Drug uptake (Pancreas [18]): 3.41 % ID/g
- Drug uptake (Pancreas [19]): 3.39 % ID/g
- Drug uptake (Spleen [20]): 0.63 % ID/g
- Drug uptake (Spleen [21]): 0.59 % ID/g
- Drug uptake (Spleen [22]): 0.62 % ID/g
- Drug uptake (Kidney [23]): 8.91 % ID/g
- Drug uptake (Kidney [24]): 4.44 % ID/g
- Drug uptake (Kidney [25]): 2.45 % ID/g
- Drug uptake (Muscle tissue [26]): 0.23 % ID/g
- Drug uptake (Muscle tissue [27]): 0.2 % ID/g
- Drug uptake (Muscle tissue [28]): 0.22 % ID/g
- Drug uptake (Bone [29]): 0.48 % ID/g
- Drug uptake (Bone [30]): 0.51 % ID/g
- Drug uptake (Bone [31]): 0.44 % ID/g
- Drug uptake [32]: 0.15 % ID/g
- Drug uptake [33]: 0.15 % ID/g
- Drug uptake [34]: 0.16 % ID/g
- Drug uptake (Blood [35]): 0.41 % ID/g
- Drug uptake (Heart [36]): 0.55 % ID/g
- Drug uptake (Lung [37]): 0.79 % ID/g
- Drug uptake (Liver [38]): 0.6 % ID/g
- Drug uptake (Pancreas [39]): 2.25 % ID/g
- Drug uptake (Spleen [40]): 0.57 % ID/g
- Drug uptake (Kidney [41]): 9.22 % ID/g
- Drug uptake (Muscle tissue [42]): 0.27 % ID/g
- Drug uptake (Bone [43]): 0.51 % ID/g
- Drug uptake [44]: 0.19 % ID/g
- Drug uptake [45]: 0.05 % ID/g
- Drug uptake [46]: 2.64 % ID/g
- Ratio (Brain [47]): 25
- Drug uptake (Brain [48]): 0.04 % ID/g
- Ratio [49]: 58.2
